Source: PubChem BioAssay (The Scripps Research Institute Molecular Screening Center)
Compounds with a hit are over-represented: about 0.74% of the library has one in this group of screens.
DDE Tn6 FP inh – inhibitors of Tn6 peptide binding to fibrin DD(E), primary screen, biochemical, fluorescence polarization, human fibrin, Tn6 probe; Fibrinogen beta chain (Homo sapiens), P02675; Fibrin DD(E) TRITC-Tn6 fluorescence polarization displacement; inhibition, % at 8.3 µM; 370,000 compounds, 0.21% hits; AID 720509, 2013;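 active = inhibition above a per-campaign cutoff: mean of compounds within control limits plus 3 SD, cut at about 15% in these data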
Target sequence (P02675 whole entry, looked up): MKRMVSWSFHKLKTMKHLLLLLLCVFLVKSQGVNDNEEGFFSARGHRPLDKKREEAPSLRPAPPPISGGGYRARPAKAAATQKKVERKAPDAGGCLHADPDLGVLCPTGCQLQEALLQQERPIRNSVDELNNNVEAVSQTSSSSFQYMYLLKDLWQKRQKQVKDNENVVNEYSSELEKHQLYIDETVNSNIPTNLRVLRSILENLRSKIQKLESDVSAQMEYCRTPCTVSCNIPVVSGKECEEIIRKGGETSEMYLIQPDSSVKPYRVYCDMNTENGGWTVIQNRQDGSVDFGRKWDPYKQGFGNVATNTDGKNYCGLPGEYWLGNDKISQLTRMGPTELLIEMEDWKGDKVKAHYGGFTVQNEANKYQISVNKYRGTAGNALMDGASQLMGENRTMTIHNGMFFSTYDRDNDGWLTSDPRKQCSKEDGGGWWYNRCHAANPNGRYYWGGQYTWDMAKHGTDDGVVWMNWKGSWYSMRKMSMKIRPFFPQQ
ARFGAP1 inh – inhibitors of rat ARFGAP1 GAP activity, primary screen, biochemical, fluorescence polarization, GDP tracer | ADP-ribosylation factor GTPase-activating protein 1 (Rattus norvegicus), Q62848 | Arfgap1-stimulated ARF1 GTP hydrolysis, GDP FP detection | inhibition, % at 16.5 µM | 360,000 compounds, 0.26% hits | AID 651572, 2012;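 active = inhibition above a per-plate limit, mean inhibition of low control wells plus 3 SD, cut at about 25% in these data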
Target sequence (Q62848 1-136 limits assumed): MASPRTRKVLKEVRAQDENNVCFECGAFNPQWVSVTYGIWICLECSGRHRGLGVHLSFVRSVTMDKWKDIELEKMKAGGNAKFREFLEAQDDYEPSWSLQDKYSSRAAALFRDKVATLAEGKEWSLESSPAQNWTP
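Repeats: one replicate per compound; assay system: rat Arfgap1 catalytic domain, aa 1-136; times: enzyme reaction 120 min at 25 °C after 20 min preincubation; detection: FP of antibody-bound GDP Alexa 633 tracer, ex 620/em 688 nm; benchmarks: high control wells lacking Arfgap1, low control full reaction with DMSO; reagent: human ARF1(Δ1-17)-GTP substrate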
ASAP1 inh – inhibitors of human ASAP1 ArfGAP activity, primary screen, biochemical, fluorescence polarization; Arf-GAP with SH3 domain, ANK repeat and PH domain-containing protein 1 (Homo sapiens), …; ASAP1-stimulated ARF1 GTP hydrolysis, GDP FP detection; inhibition, % at 16.5 µM; 360,000 compounds, 0.19% hits; AID 624377, 2012; in the data active = inhibition above about 25%
DDE Tn7 FP inh – inhibitors of Tn7 peptide binding to fibrin DD(E), primary screen, biochemical, fluorescence polarization, human fibrin, Tn7 probe | FP displacement of FITC-Tn7 peptide from fibrin DD(E); 0% = median of compound wells per plate | AID 720508, 2013 | 370,000 compounds, 0.13% hits | inhibition, % at 8.3 µM;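 active = inhibition above the mean of compounds falling within the control limits plus 3 SD of them, cut at about 14% in these data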
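Also added: labelled Tn7 tracer, 0.1 µM; Assay system: human fibrin DD(E) protein; Amount: 2 µM fibrin DD(E); Schedule: 10 min compound pre-incubation, 3 h probe incubation at room temperature; Repeats: one replicate per compound; Read-out basis: percent inhibition; Measured by: fluorescence polarization of the labelled Tn7 tracer.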
DDE Tn6 FP ctr – counter-screen for inhibitors of Tn6 peptide binding to fibrin DD(E) | shares compounds with DDE Tn6 FP inh | TRITC-Tn6 fluorescence polarization displacement; 0% = median of compound wells, not DMSO | inhibition, % at 8.3 µM | 680 compounds, 2% hits | AID 720621;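 active = inhibition above the mean of test compounds lying between the control limits plus 3 SD of those, cut at about 14% in these data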
DDE Tn6 confirm – inhibitors of Tn6 peptide binding to fibrin DD(E), confirmation, biochemical, fluorescence polarization, human fibrin, Tn6 probe | shares compounds with DDE Tn6 FP inh | 680 compounds, 10% hits | FP displacement of TRITC-Tn6 peptide from DD(E); 0% = per-plate median of test wells | AID 720631, 2013 | inhibition, % at 8.3 µM;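 active = inhibition above the mean of compounds lying within the control limits plus 3 SD, cut at about 16% in these data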
Of the large screens only hits and unclear results are named; the others gave an inactive call (follow-up assays come after a bar, where shown).

O=C(COc1ccc2ccccc2c1)NCCc1ccc2c(c1)OCCO2	DDE Tn6 FP inh 18 | DDE Tn6 FP ctr inactive | DDE Tn6 confirm inactive
NC(N)=NS(=O)(=O)c1ccc(NC(=S)NC(=O)/C=C/c2cccs2)cc1	DDE Tn6 FP inh 51 | DDE Tn6 FP ctr inactive | DDE Tn6 confirm inactive
COc1ccc(C)cc1-n1nnnc1SCC(=O)c1ccc2c(c1)OCCO2	none
CCn1nnnc1SCC(=O)Nc1nc(C)c(C)s1	DDE Tn6 FP inh 16 | DDE Tn6 FP ctr inactive | DDE Tn6 confirm inactive
CC(=O)N1CCSc2ccc(S(=O)(=O)NCCc3ccc(C)cc3)cc21	none
CN1/C(=C\C=C2/SC(=S)NC2=O)C(C)(C)c2ccccc21	DDE Tn6 FP inh 70 | DDE Tn6 FP ctr inactive | DDE Tn6 confirm 57
Cc1cc(C)cc(C(=O)OCCCN(C)C2CN(Cc3cn(Cc4ccc([N+](=O)[O-])cc4)nn3)S(=O)(=O)C2)c1 (stereo unspecified)	none (no result: ARFGAP1 inh, ASAP1 inh)
COc1ccc2c(c1)CNC2CS(=O)(=O)NCC(C)C (stereo unspecified)	none (no result: ARFGAP1 inh, ASAP1 inh)
Nc1ccc(N2CCCCC2)cc1N1CCCCC1	none
COc1cc(NCCCC(C)N)c2ncccc2c1 (stereo unspecified)	DDE Tn6 FP inh 52 | DDE Tn6 FP ctr inactive | DDE Tn6 confirm 20
COc1ccc(NC(=O)CSCC(=O)Nc2sccc2C#N)cc1	DDE Tn6 FP inh 16 | DDE Tn6 FP ctr inactive | DDE Tn6 confirm inactive
Cc1cc(N)ccc1-n1c(C)ccc1C	DDE Tn6 FP inh 154 | DDE Tn6 FP ctr inactive | DDE Tn6 confirm inactive
CCO/C(C)=N/Oc1cccc(N(C)C)c1	DDE Tn6 FP inh 19 | DDE Tn6 FP ctr inactive | DDE Tn6 confirm inactive
COc1cc(NS(=O)(=O)c2ccc(C)cc2)c2ncccc2c1	none
O=S1(=O)c2ccc(N3CCN(Cc4ccccc4F)CC3)cc2Oc2ccccc2CN1Cc1cn(Cc2ccccc2C(F)(F)F)nn1	none (no result: ARFGAP1 inh, ASAP1 inh)
Cc1ccccc1C(=O)N1CCC(C(=O)Nc2ccc(C(C)C)cc2)CC1	none
C=CCN(Cc1ccccc1)C(C#CC(=C)C)Cc1ccccc1 (stereo unspecified)	none (no result: ARFGAP1 inh, ASAP1 inh)
Nc1cc(C(=O)O)ccc1Nc1ccccc1	DDE Tn6 FP inh 18 | DDE Tn6 FP ctr inactive | DDE Tn6 confirm inactive
C(=N\NC1=Nc2cccc3cccc1c23)/c1ccccc1	none
COC[C@H]1CCCN1c1cccc2c1S(=O)(=O)N(C1CC1)CCCO2	none (no result: ARFGAP1 inh, ASAP1 inh)
Cc1ccc(S(=O)(=O)N(C)C)cc1NC(=O)c1sccc1Cl	none
COC(=O)[C@]12C[C@H](CC(=O)N3CCCC3)C(=O)N(Cc3cccc4ccccc34)C1=C[C@H](C1CCCC1)O[C@@H]2C	none (no result: ARFGAP1 inh, ASAP1 inh)
O=C(CSc1nnc(SCc2cccc3ccccc23)s1)c1ccc(F)cc1	none (no result: ARFGAP1 inh, ASAP1 inh)
COC(=O)[C@]12C[C@H](CC(=O)NCC34CC5CC(CC(C5)C3)C4)C(=O)N(Cc3ccco3)C1=C[C@H](C(C)(C)C)O[C@@H]2C	none (no result: ARFGAP1 inh, ASAP1 inh)
Cc1ccccc1C(=O)N1CCC(C(=O)Nc2ccccn2)CC1	DDE Tn6 FP inh 44 | DDE Tn6 FP ctr inactive | DDE Tn6 confirm inactive
CC(C)c1ccc(CNc2nnnn2C)cc1	DDE Tn6 FP inh 19 | DDE Tn6 FP ctr inactive | DDE Tn6 confirm inactive
CCC(=O)Nc1cc(OC)c(NC(=S)Nc2ccccc2CC)cc1OC	DDE Tn6 FP inh 74 | DDE Tn6 FP ctr inactive | DDE Tn6 confirm inactive
CCC(CNc1cc(OC)cc2cccnc12)NC1CCCCC1 (stereo unspecified)	DDE Tn6 FP inh 33 | DDE Tn6 FP ctr inactive | DDE Tn6 confirm inactive
CN1C(=O)N(CC(=O)Nc2cccc(S(=O)(=O)N(C)c3ccccc3)c2)C(=O)C12CCCCC2	none
Cc1ccccc1C(=O)N1CCC(C(=O)Nc2ccc(F)cc2)CC1	DDE Tn6 FP inh 15 | DDE Tn6 FP ctr inactive | DDE Tn6 confirm inactive
CCOc1ccccc1N(CC(=O)N1CCCC1)S(C)(=O)=O	DDE Tn6 FP inh 16 | DDE Tn6 FP ctr inactive | DDE Tn6 confirm inactive
COc1ccccc1C(=O)COC(=O)C(NC(=O)Cc1ccccc1)C(C)C (stereo unspecified)	DDE Tn6 FP inh active | DDE Tn6 FP ctr inactive | DDE Tn6 confirm inactive
Cc1ccccc1C(=O)N(C)[C@H]1C[C@H]2c3[nH]c4c(-c5ccc6c(c5)OCO6)cccc4c3CCN2C[C@H]1[C@H](C)O	none (no result: ARFGAP1 inh, ASAP1 inh)
CC(=O)Nc1cccc(-c2ccnc3c2CC(C)(C(=O)Nc2cccc(C(F)(F)F)c2)O3)c1 (stereo unspecified)	none
O=C(NCC(=O)N1CCN(S(=O)(=O)c2cccc(F)c2)CC1)c1ccc(Br)o1	DDE Tn6 FP inh 16 | DDE Tn6 FP ctr inactive | DDE Tn6 confirm inactive
Cc1cc(Br)cn2c(Cc3ccsc3)c(-c3cccc(Cl)c3)nc12	DDE Tn6 FP inh 18 | DDE Tn6 FP ctr inactive | DDE Tn6 confirm inactive
Cc1ccc(S(=O)(=O)N(C)C)cc1NC(=O)c1cccs1	DDE Tn6 FP inh 17 | DDE Tn6 FP ctr inactive | DDE Tn6 confirm inactive
COc1cc2cnc(-c3ccccc3)cc2cc1OC	none
Cc1ccccc1C(=O)N1CCC(C(=O)NC2CCCCCC2)CC1	none
CC(=O)Nc1ccc(-c2csc(NC(=O)Cc3ccccc3F)n2)cc1	none
CCC(C)Oc1cc(-c2ccnc(Nc3cccc(Cl)c3)n2)ccn1 (stereo unspecified)	none
NC1=Nc2cccc3cccc1c23	DDE Tn6 FP inh 38 | DDE Tn6 FP ctr inactive | DDE Tn6 confirm 46
CC(=O)N1CCSc2ccc(S(=O)(=O)NCCc3cccc(C)c3)cc21	DDE Tn6 FP inh 16 | DDE Tn6 FP ctr inactive | DDE Tn6 confirm inactive
COc1ccc(-n2c(COc3ccc(C)cc3)nnc2SCC(=O)Nc2ccc(S(=O)(=O)Nc3cc(C)nc(C)n3)cc2)cc1	none (no result: ARFGAP1 inh, ASAP1 inh)
COc1ccc(/C=N/n2c(N)c(S(=O)(=O)c3cccs3)c3nc4ccccc4nc32)cc1OC	none
O=C1CCCC/C1=C\Nc1ccc(O)cc1	DDE Tn6 FP inh 27 | DDE Tn6 FP ctr inactive | DDE Tn6 confirm inactive
Oc1cccc(NC(=S)N=Nc2c(O)[nH]c3ccccc23)c1	none
c1ccc(Oc2ccccc2-c2cc(NCCc3cccnc3)n3nccc3n2)cc1	DDE Tn6 FP inh 17 | DDE Tn6 FP ctr inactive | DDE Tn6 confirm inactive
O=c1c2ccc(F)cc2nc2sc(Nc3ccc4c(c3)CCC4)nn12	none (no result: ARFGAP1 inh, ASAP1 inh)
Cc1ccc(NC(=O)Cc2nc(CCl)cs2)cc1	DDE Tn6 FP inh 15 | DDE Tn6 FP ctr inactive | DDE Tn6 confirm inactive
C[C@H]1[C@@H](OC(=O)Nc2ccc(C#N)cc2)CC[C@@]23CCCN2C(=O)CCC[C@@H]13	none (no result: ARFGAP1 inh, ASAP1 inh)
